In brackets after ≈: the same amount, converted by molar mass. Activity calls are given as the source filed them. The calls are words filed in the database; no cut-off is given here.
Columns and labels:
[1] = test system: Salmonella typhimurium; experiment: Antibacterial activity against Salmonella Typhimurium ATCC 14028 at 200 ug/mL; assay type: functional, organism-based; details: Salmonella enterica subsp. enterica serovar Typhimurium
[2] = test system: Proteus vulgaris; experiment: […] activity against Proteus vulgaris ATCC 3851 at 200 ug/mL; assay type: functional, organism-based
[3] = test system: Escherichia coli; experiment: Antibacterial activity against Escherichia coli ATCC 11775 at 200 ug/mL; assay type: functional, organism-based
[4] = test system: Trichophyton mentagrophytes; experiment: Antifungal activity against Trichophyton mentagrophytes IFO 40996 at 200 ug/mL; assay type: functional, organism-based
[5] = test system: Trichophyton rubrum; experiment: Antifungal activity against Trichophyton rubrum IFO 6204 at 200 ug/mL; assay type: functional, organism-based
[6] = Inhibition of Staphylococcus aureus sortase B
Procedure, shortened: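 Recombinant sortase B enzyme; inhibition given as EC50 in µg/mL.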

[7] = test system: Klebsiella pneumoniae; experiment: Antibacterial activity against Klebsiella pneumoniae ATCC 10031 at 200 ug/mL; assay type: functional, organism-based
[8] = test system: Micrococcus luteus; experiment: Antibacterial activity against Micrococcus luteus ATCC 10240 at 200 ug/mL; assay type: functional, organism-based
[9] = test system: Staphylococcus aureus; experiment: Antibacterial activity against Staphylococcus aureus ATCC 6538 at 200 ug/mL; assay type: functional, organism-based
[10] = test system: Candida albicans; experiment: Antifungal activity against Candida albicans ATCC 10231 at 200 ug/mL; assay type: functional, organism-based
[11] = test system: Bacillus subtilis; experiment: Antibacterial activity against Bacillus subtilis ATCC 6633 at 200 ug/mL; assay type: functional, organism-based

| EC50 [6] [µg/mL] | SMILES | Activity [1] | Activity [2] | Activity [3] | Activity [4] | Activity [5] | Activity [7] | Activity [8] | Activity [9] | Activity [10] | Activity [11] |
| --- | --- | --- | --- | --- | --- | --- | --- | --- | --- | --- | --- |
| > 200 | O=C1CCC(=O)N(O)CCCCCNC(=O)CCC(=O)N(O)CCCCCNC(=O)CCC(=O)N(O)CCCCCN1 [NOCARDAMINE] | inactive | inactive | inactive | inactive | inactive | inactive | inactive | inactive | inactive | inactive |
| 126.4 (≈ 215 µM) | O=C1CCC(=O)N(O)CCCCCNC(=O)CCC(=O)N(O)CCCCNC(=O)CCC(=O)N(O)CCCCCN1 [DESMETHYLENYLNOCARDAMINE] | inactive | inactive | inactive | inactive | inactive | inactive | inactive | inactive | inactive | inactive |
| 88.3 (≈ 151 µM) | O=C1CCC(=O)NCCCCCN(O)C(=O)CCC(=O)NCCCCCN(O)C(=O)CCC(=O)NCCCCCN1 [DEHYDROXYNOCARDAMINE] | inactive | inactive | inactive | inactive | inactive | inactive | inactive | inactive | inactive | inactive |

Source: ChEMBL document CHEMBL1158747, “Cyclic peptides of the nocardamine class from a marine-derived bacterium of the genus Streptomyces” (J Nat Prod, 2005)
